Experimental data published in ChEMBL document CHEMBL1154722, “Syntheses and evaluation of the antioxidant activity of acitretin analogs with amide bond(s) in the polyene spacer” (Eur J Med Chem, 2010).
pIC50: −log10 of the molar value. Activity calls are given as the source filed them. The calls are words filed in the database; no cut-off is given here.

Tests used:
Rattus norvegicus = assay: Antiinflammatory activity in Fisher 344 rat assessed as inhibition of carrageenan-induced paw edema at 0.01 mmol/Kg, ip administered simultaneously with carrageenan measured after 3.5 hrs relative to control; assay type: functional; details: Fisher 344, ip
Outline: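 Fischer-344 rats of both sexes (pregnant females excluded), 6–15 per group. Oedema induced in right hind paw by intradermal 0.1 ml 2% carrageenan in water. Compounds suspended in water with a few drops Tween 80, given ip at carrageenan injection. Rats killed at 3.5 h. Injected minus uninjected paw weight compared with water-treated controls as % inhibition. Mean of two experiments.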

[1] = Inhibition of soybean lipoxygenase assessed as conversion of sodium linoleate to 13-hydroperoxylinoleate; set-up: species or system Glycine max
Outline: (§1)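 Soybean lipoxygenase solution (1/9×10^-4 w/v in saline) incubated at room temperature with sodium linoleate and compound in DMSO. Conversion to 13-hydroperoxylinoleate recorded at 234 nm and compared with a standard inhibitor. At least triplicate.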

[2] = Antioxidant activity assessed as inhibition of AAPH-induced lipid peroxidation at 100 uM; assay type: functional
Outline: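 Run at 37 °C in 0.05 M phosphate buffer pH 7.4 with 10 μL of 16 mM sodium linoleate (stock), compound in DMSO (10 μL). Oxidation started in air by 50 μL of 40 mM AAPH (stock). Conjugated diene formation followed as rising absorbance at 234 nm. Controls carried the same DMSO level. At least triplicate.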

[3] = test system: Radical scavenging activity; assay: Antioxidant activity assessed as DPPH radical scavenging activity at 100 uM after 20 mins by spectrophotometry; assay type: functional
Outline: (§2)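 DPPH at 0.05 mM in absolute ethanol mixed with an equal volume of compound in DMSO. Mixture shaken and left 20 or 60 min. Absorbance read at 517 nm to give percent activity. Three replicates averaged.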

Glycine max [4] = assay: Inhibition of soybean lipoxygenase assessed as conversion of sodium linoleate to 13-hydroperoxylinoleate at 100 uM; outline: as §1
[5] = test system: Radical scavenging activity; assay: Antioxidant activity assessed as DPPH radical scavenging activity at 100 uM after 60 mins by spectrophotometry; assay type: functional; outline: as §2
Glycine max [6] = assay: Inhibition of soybean lipoxygenase assessed as conversion of sodium linoleate to 13-hydroperoxylinoleate at 10 uM; outline: as §1
Glycine max [7] = assay: Inhibition of soybean lipoxygenase assessed as conversion of sodium linoleate to 13-hydroperoxylinoleate at 50 uM; outline: as §1

Structure (SMILES)	inhibition in vivo at 10 µmol/kg (Rattus norvegicus) [%]	pIC50 [1]	inhibition [2] [%]	Activity [3]	inhibition (Glycine max [4]) [%]	Activity [5] [%]	inhibition (Glycine max [6]) [%]	inhibition (Glycine max [7]) [%]
O=C(O)/C=C/c1cn(C(=O)/C=C/c2ccc3c(c2)OCO3)c2ccccc12	34	4.19	22	21%				
COc1ccc(NC(=O)c2cn(C(=O)/C=C/c3cc(OC)c(OC)cc3OC)c3ccccc23)c(OC)c1			42	5%	69			
CC(C)(C)OC(=O)/C=C/c1cn(C(=O)/C=C/c2ccc3c(c2)OCO3)c2ccccc12		4.08	95	13%				
O=C(O)/C=C/c1ccc(O)c(O)c1 [CAFFEIC ACID]		3.22	17.5	5.5%				
CC(Cc1ccc(O)c(O)c1)C(C)Cc1ccc(O)c(O)c1 (stereo not given)				81%		83		
COc1cc(OC)c(OC)cc1/C=C/C(=O)n1ccc(/C(C)=C/C(=O)OC(C)(C)C)c1			46	8%	39			
COc1ccc(NC(=O)c2cn(C(=O)/C=C/C(=O)OC(C)(C)C)c3ccccc23)c(OC)c1	58.6	4.00	68	5%				
COc1cc(NC(=O)c2cn(C(=O)CCC(=O)O)c3ccccc23)cc(OC)c1OC			34	12.5%	10			
O=C(O)/C=C/C(=O)n1cc(C(=O)Nc2cccc([N+](=O)[O-])c2)c2ccccc21			94	inactive	26			
COc1cc(C)c(/C=C/C(C)=C/C=C/C(C)=C/C(=O)O)c(C)c1C [ACITRETIN]	63		85	inactive	1			
O=C(O)/C=C/C(=O)n1cc(C(=O)Nc2ccccc2)c2ccccc21		4.28	85	1%				
COc1ccc(NC(=O)c2cn(C(=O)/C=C/C(=O)O)c3ccccc23)c(OC)c1	46	4.46	77	10%				
CC(C)(C)OC(=O)/C=C1/c2ccccc2-c2c(NC(=O)/C=C/c3ccc4c(c3)OCO4)cccc21			49	inactive	43	6		
COc1cc(NC(=O)c2cn(C(=O)/C=C/C(=O)O)c3ccccc23)cc(OC)c1OC			64	26%	57			
COc1cc(OC)c(C2CC(=O)n3c2c(/C=C/C(=O)O)c2ccccc23)cc1OC (stereo not given)	9	4.34	57	12%				
COc1cc(NC(=O)c2cn(C(=O)/C=C\C(=O)O)c3ccccc23)cc(OC)c1OC			8	2%	42			
Cc1c(C)c2c(c(C)c1O)CCC(C)(C(=O)O)O2 (stereo not given)			63					
COc1ccc2c(c1)c(CC(=O)O)c(C)n2C(=O)c1ccc(Cl)cc1 [INDOMETHACIN]	47							
COc1cc(OC)c(OC)cc1/C=C/C(=O)n1cc(/C=C/C(=O)OC(C)(C)C)c2ccccc21			80	8.3%	85		0	85
